# Measurements reported in ChEMBL document CHEMBL6083205, “A comprehensive apoptotic assessment of niloticin in cervical cancer cells: a tirucallane-type triterpenoid from Aphanamixis polystachya (Wall.) Parker” (RSC Med Chem, 2024).
# System: HeLa
# Experiment: Antiproliferative activity against human HeLa cells assessed as inhibition of cell growth incubated for 24 hrs by MTT assay
# Type: functional, cell-based
# Summary of the method: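 Cells kept in DMEM with 10% FBS and 1% antibiotic-antimycotic at 37 °C and 5% CO2. Seeded at 8 × 10^3 cells per 100 μL and left 24 h, then exposed 24 h to 5, 10, 20, 50 or 100 μM. MTT at 0.5 mg/mL in HBSS was added for 2–4 h at 37 °C in the dark. Formazan was dissolved in DMSO, A570 was read, and IC50 was derived.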
structure (smiles),measurement,value
C[C@@H](C[C@@H](O)[C@H](O)C(C)(C)O)[C@@H]1CC[C@]2(C)C3=CC[C@H]4C(C)(C)[C@H](O)CC[C@]4(C)[C@H]3CC[C@@]12C,IC50,> 100 µM
